{"source": "ChEMBL document CHEMBL1131131", "about": "“Structure-based design of beta-lactamase inhibitors. 2. Synthesis and evaluation of bridged sulfactams and oxamazins” (J Med Chem, 1998)", "key": {"Escherichia coli": {"system": "Escherichia coli", "assay": "Minimum inhibitory concentration against the strains of Escherichia coli that produce the beta-lactamases", "type": "functional", "method_in_brief": "(§1)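 Agar dilution on Mueller-Hinton agar with twofold serial dilutions of the compound or combination. About 10⁴ organisms were spotted with a multipoint inoculator. Plates were incubated for 18 h at 35 °C. MIC was taken as the lowest concentration preventing visible growth.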"}, "Citrobacter freundii": {"system": "Citrobacter freundii", "assay": "Minimum inhibitory concentration against the strain Citrobacter freundii 1982 that produce the beta-lactamases", "type": "functional", "method_in_brief": "as §1"}, "Pseudomonas aeruginosa": {"system": "Pseudomonas aeruginosa", "assay": "Minimum inhibitory concentration against the strains of Pseudomonas aeruginosa that produce the beta-lactamases", "type": "functional", "method_in_brief": "as §1"}, "[1]": {"assay": "Kinetic parameter was determined"}}}
{"smiles": "NC(=O)c1ccc(NC(=O)N2CCC3C2C(=O)N3OS(=O)(=O)[O-])cc1.[Na+]", "note": "(stereo not given)", "values": [{"measurement": "MIC", "setting": "Escherichia coli", "result": 8, "unit": "µg/mL"}, {"measurement": "MIC", "setting": "Citrobacter freundii", "result": 1, "unit": "µg/mL"}, {"measurement": "MIC", "setting": "Pseudomonas aeruginosa", "result": 128, "unit": "µg/mL"}]}
{"smiles": "CC(C)(C)OC(=O)N1CCC2C1C(=O)N2OCC(=O)OCc1ccccc1", "note": "(stereo not given)", "values": [{"measurement": "MIC", "setting": "Escherichia coli", "result": "> 16", "unit": "µg/mL"}, {"measurement": "MIC", "setting": "Citrobacter freundii", "result": "> 16", "unit": "µg/mL"}, {"measurement": "MIC", "setting": "Pseudomonas aeruginosa", "result": "> 16", "unit": "µg/mL"}]}
{"smiles": "CC(C)(C)OC(=O)N1CCC2C1C(=O)N2OS(=O)(=O)[O-].[Na+]", "note": "(stereo not given)", "values": [{"measurement": "MIC", "setting": "Escherichia coli", "result": 4, "unit": "µg/mL"}, {"measurement": "Koff", "setting": "[1]", "result": 0.12, "unit": "s⁻¹"}, {"measurement": "Kon", "setting": "[1]", "result": 20, "unit": "s⁻¹"}, {"measurement": "Ks", "setting": "[1]", "result": 600, "unit": "µM"}, {"measurement": "MIC", "setting": "Citrobacter freundii", "result": 4, "unit": "µg/mL"}, {"measurement": "MIC", "setting": "Pseudomonas aeruginosa", "result": 32, "unit": "µg/mL"}]}
{"smiles": "NC(=O)c1ccc(NC(=O)N2CC[C@@H]3[C@H]2C(=O)N3S(=O)(=O)O)cc1", "values": [{"measurement": "MIC", "setting": "Escherichia coli", "result": 16, "unit": "µg/mL"}, {"measurement": "MIC", "setting": "Citrobacter freundii", "result": 0.25, "unit": "µg/mL"}, {"measurement": "MIC", "setting": "Pseudomonas aeruginosa", "result": 4, "unit": "µg/mL"}]}
{"smiles": "CC(C)(C)OC(=O)N1CC[C@@H]2[C@H]1C(=O)N2S(=O)(=O)O", "values": [{"measurement": "MIC", "setting": "Escherichia coli", "result": 16, "unit": "µg/mL"}, {"measurement": "Koff", "setting": "[1]", "result": "< 8e-07", "unit": "s⁻¹"}, {"measurement": "Kon", "setting": "[1]", "result": 12.5, "unit": "s⁻¹"}, {"measurement": "Ks", "setting": "[1]", "result": 127, "unit": "µM"}, {"measurement": "MIC", "setting": "Pseudomonas aeruginosa", "result": 8, "unit": "µg/mL"}]}
